Data from ChEMBL document CHEMBL3085685, “In vitro and in vivo antileishmanial and trypanocidal studies of new N-benzene- and N-naphthalenesulfonamide derivatives” (J Med Chem, 2013).
Calls of active or inactive are those of the source. No cut-off for these calls is given here.

Assays:
[1] = Selectivity index, ratio of CC50 for mouse NCTC-929 cells to IC50 for extracellular epimastigote stage of Trypanosoma cruzi CL-B5; format: functional
[2] = system: Leishmania braziliensis; experiment: Leishmanicidal activity against extracellular promastigote stage of Leishmania braziliensis 2903 assessed as reduction of parasite load after 48 hrs by resazurin dye-based fluorometric analysis; format: functional, organism-based; details: Leishmania braziliensis, 2903, 48 h; read-out: IC50
Procedure, shortened: (§1)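 Log-phase promastigotes cultured in Schneider's medium with 20% heat-inactivated FBS at 26 °C, 2.5 × 10^5 per well. DMSO-dissolved compounds added as 2-fold serial dilutions, final DMSO ≤0.2% (v/v), 48 h at 26 °C. Growth read by 2.5 mM resazurin stock, fluorescence 535/590 nm. Triplicate; IC50 by probit analysis.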

[3] = system: Trypanosoma cruzi; experiment: Trypanocidal activity against bloodstream trypomastigote stage of Trypanosoma cruzi Y infected in BALB/c mouse assessed as reduction of parasitemia at 10 mg/kg/day, ip qd administered for 5 days measured on day 10 post-infection by microscopic analysis relative to control; format: functional; set-up: scale not given: the % may be the effect or the level left; details: route intraperitoneal
Procedure, shortened: (§2)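 Female BALB/c mice (20–24 g) infected ip with 10^4 Y-strain bloodstream trypomastigotes; only parasitemic animals used. Compounds dissolved in DMSO, freshly diluted in propylene glycol, given ip at 10 mg/kg/day for 5 days from 5 dpi, with an untreated group. Parasitemia counted by Pizzi–Brener in 5 μL tail blood at 5, 8, 10 dpi; mortality checked daily to 30 dpi.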

[4] = Selectivity index, ratio of CC50 for mouse J774 cells to IC50 for extracellular promastigote stage of Leishmania guyanensis 141/93; format: functional
[5] = Cytotoxicity against mouse J774 cells assessed as reduction of cell viability after 24 hrs by resazurin dye-based fluorometric analysis
Procedure, shortened: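 J774 macrophages in RPMI 1640 with 10% heat-inactivated FBS, seeded at 5 × 10^4 cells/well and attached 24 h at 37 °C, 5% CO2. Medium swapped for drug dilutions for 24 h. Then 2.5 mM resazurin stock added for 3 h, fluorescence read at 535 nm excitation / 590 nm emission. Triplicate; CC50 from probit analysis.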

[6] = system: Leishmania amazonensis; experiment: Leishmanicidal activity against extracellular promastigote stage of Leishmania amazonensis MHOM/Br/79/Maria assessed as reduction of parasite load after 48 hrs by resazurin dye-based fluorometric analysis; format: functional, organism-based; details: Leishmania amazonensis, MHOM/Br/79/Maria, 48 h; read-out: IC50; procedure, shortened: as §1
[7] = system: Trypanosoma cruzi; experiment: Trypanocidal activity against bloodstream trypomastigote stage of Trypanosoma cruzi Y infected in BALB/c mouse assessed as reduction of survival rate at 10 mg/kg/day, ip qd administered for 5 days measured daily until day 30 post-infection; format: functional, organism-based; procedure, shortened: as §2
[8] = Selectivity index, ratio of CC50 for mouse J774 cells to IC50 for extracellular promastigote stage of Leishmania amazonensis MHOM/Br/79/Maria; format: functional
[9] = system: Leishmania infantum; experiment: Leishmanicidal activity against intracellular amastigote stage of Leishmania infantum MCAN/ES/96/BCN150 infected in mouse J774 cells assessed as reduction of parasite load after 48 hrs by resazurin dye-based fluorometric analysis; format: functional, organism-based; details: Leishmania infantum, MCAN/ES/96/BCN150, J774, 48 h; read-out: IC50
Procedure, shortened: (§3)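 J774 macrophages (5 × 10^4/well) infected with stationary promastigotes at 1:10, 24 h at 33 °C then 24 h at 37 °C, 5% CO2, and washed free of promastigotes. Then 2-fold serial dilutions in triplicate for 48 h at 37 °C. Cells lysed with RPMI with 0.048% HEPES and 0.006% SDS, transformed in Schneider's 3 days at 26 °C, resazurin 3 h, fluorescence 535/590 nm.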

[10] = system: Trypanosoma cruzi; experiment: Trypanocidal activity against extracellular epimastigote stage of Trypanosoma cruzi CL-B5 assessed as reduction of parasite load after 72 hrs by CPRG-based colorimetric analysis
[11] = system: Leishmania infantum; experiment: Leishmanicidal activity against promastigote stage of Leishmania infantum MCAN/ES/96/BCN150 infected in BALB/c mouse assessed as reduction of parasite burden in liver at 5 mg/kg, ip qd administered for 5 days measured after 7 days by limiting dilution assay relative to untreated control; format: functional
Procedure, shortened: (§4)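 BALB/c mice infected intracardially under pentobarbital anaesthesia with 10^7 stationary L. infantum BCN150 promastigotes. From day 21 post-infection, dosed ip once daily for 5 days in 0.1 mL propylene glycol, with an untreated control group. Killed 7 days later; spleen and liver burdens by limiting dilution and expressed as % reduction versus controls.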

[12] = system: Leishmania infantum; experiment: Leishmanicidal activity against promastigote stage of Leishmania infantum MCAN/ES/96/BCN150 infected in BALB/c mouse assessed as reduction of parasite burden in spleen at 5 mg/kg, ip qd administered for 5 days measured after 7 days by limiting dilution assay relative to untreated control; format: functional; procedure, shortened: as §4
[13] = system: Leishmania amazonensis; experiment: Leishmanicidal activity against intracellular amastigote stage of Leishmania amazonensis MHOM/Br/79/Maria infected in mouse J774 cells assessed as reduction of parasite load after 48 hrs by resazurin dye-based fluorometric analysis; format: functional, organism-based; details: Leishmania amazonensis, MHOM/Br/79/Maria, J774, 48 h; read-out: IC50; procedure, shortened: as §3
[14] = Cytotoxicity against mouse NCTC-929 cells assessed as reduction of cell viability after 24 hrs by resazurin dye-based […]
Procedure, shortened: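 NCTC clone 929 fibroblasts in DMEM with 10% FBS and 2 mM L-glutamine, plated at 3 × 10^4 cells/well and grown overnight at 37 °C, 5% CO2. Compounds in fresh medium for 24 h, then 2 mM resazurin solution added for 3 h. Absorbance read at 570 and 595 nm; CC50 taken as 50% viability loss versus untreated cells, by probit analysis.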

[15] = system: Trypanosoma cruzi; experiment: Trypanocidal activity against intracellular amastigote stage of Trypanosoma cruzi CL-B5 infected in mouse NCTC-929 cells assessed as reduction of parasite load after 7 days by CPRG-based colorimetric analysis
[16] = system: Leishmania guyanensis; experiment: Leishmanicidal activity against extracellular promastigote stage of Leishmania guyanensis 141/93 assessed as reduction of parasite load after 48 hrs by resazurin dye-based fluorometric analysis; format: functional, organism-based; details: Leishmania guyanensis, 141/93, 48 h; read-out: IC50; procedure, shortened: as §1
[17] = system: Leishmania infantum; experiment: Leishmanicidal activity against extracellular promastigote stage of Leishmania infantum MCAN/ES/96/BCN150 assessed as reduction of parasite load after 48 hrs by resazurin dye-based fluorometric analysis; format: functional, organism-based; details: Leishmania infantum, MCAN/ES/96/BCN150, 48 h; read-out: IC50; procedure, shortened: as §1
[18] = system: Trypanosoma cruzi; experiment: Trypanocidal activity against bloodstream trypomastigote stage of Trypanosoma cruzi Y infected in BALB/c mouse assessed as reduction of parasitemia at 10 mg/kg/day, ip qd administered for 3 days measured on day 8 post-infection by microscopic analysis relative to control; format: functional; set-up: scale not given: the % may be the effect or the level left; details: route intraperitoneal; procedure, shortened: as §2
[19] = Selectivity index, ratio of CC50 for mouse J774 cells to IC50 for extracellular promastigote stage of Leishmania braziliensis 2903; format: functional
[20] = system: Leishmania infantum; experiment: Antileishmanial activity against promastigote stage of Leishmania infantum assessed as alteration in nuclear DNA at IC50 after 48 hrs by propidium iodide staining-based confocal laser scanning microscopic analysis; format: functional, organism-based
[21] = system: Leishmania infantum; experiment: Antileishmanial activity against promastigote stage of Leishmania infantum assessed as alteration in kinetoplast DNA at IC50 after 48 hrs by propidium iodide staining-based confocal laser scanning microscopic analysis; format: functional, organism-based
[22] = system: Leishmania infantum; experiment: Binding affinity to beta-tubulin in promastigote stage of Leishmania infantum assessed as structure disorganization at IC50 after 48 hrs by confocal laser scanning microscopic analysis
[23] = system: Leishmania infantum; experiment: Leishmanicidal activity against promastigote stage of Leishmania infantum MCAN/ES/96/BCN150 infected in BALB/c mouse assessed as reduction of parasite burden in liver at 10 mg/kg, ip qd administered for 5 days measured after 7 days by limiting dilution assay relative to untreated control; format: functional; set-up: scale not given: the % may be the effect or the level left; details: route intraperitoneal; procedure, shortened: as §4
[24] = system: Mus musculus; experiment: Toxicity in BALB/c mouse infected with promastigote stage of Leishmania infantum MCAN/ES/96/BCN150 assessed as gross weight loss at 10 mg/kg, ip qd administered for 5 days; format: organism-based; set-up: dose 10 mg/kg, route intraperitoneal; details: in vivo, 120 h; procedure, shortened: as §4
[25] = Selectivity index, ratio of CC50 for mouse J774 cells to IC50 for extracellular promastigote stage of Leishmania infantum MCAN/ES/96/BCN150; format: functional
[26] = system: Leishmania infantum; experiment: Leishmanicidal activity against promastigote stage of Leishmania infantum MCAN/ES/96/BCN150 infected in BALB/c mouse assessed as reduction of parasite burden in spleen at 10 mg/kg, ip qd administered for 5 days measured after 7 days by limiting dilution assay relative to untreated control; format: functional; set-up: scale not given: the % may be the effect or the level left; details: route intraperitoneal; procedure, shortened: as §4
[27] = system: Mus musculus; experiment: Toxicity in BALB/c mouse infected with promastigote stage of Leishmania infantum MCAN/ES/96/BCN150 assessed as hair loss at 10 mg/kg, ip qd administered for 5 days; format: organism-based; set-up: dose 10 mg/kg, route intraperitoneal; details: in vivo, 120 h; procedure, shortened: as §4
[28] = system: Mus musculus; experiment: Toxicity in BALB/c mouse infected with promastigote stage of Leishmania infantum MCAN/ES/96/BCN150 assessed as appearance of hyperactivity with local skin irritation at 5 mg/kg, ip qd administered for 5 days; format: organism-based; set-up: dose 5 mg/kg, route intraperitoneal; details: in vivo, 120 h; procedure, shortened: as §4
[29] = system: Leishmania infantum; experiment: Antileishmanial activity against promastigote stage of Leishmania infantum assessed as disappearance of kinetoplast DNA at IC50 after 48 hrs by propidium iodide staining-based confocal laser scanning microscopic analysis; format: functional, organism-based
[30] = system: Leishmania infantum; experiment: Binding affinity to beta-tubulin in promastigote stage of Leishmania infantum assessed as structure disorganization at IC50 after 24 to 48 hrs by confocal laser scanning microscopic analysis
[31] = system: Leishmania infantum; experiment: Antileishmanial activity against promastigote stage of Leishmania infantum assessed as induction of apoptosis at IC50 after 48 hrs by propidium iodide staining-based confocal laser scanning microscopic analysis; format: functional, organism-based

Row | SMILES | IC50 [2] [µM] | Ratio CC50/IC50 [4] | CC50 at 24 h [5] [µM] | IC50 [6] [µM] | Ratio CC50/IC50 [8] | IC50 [9] [µM] | Activity [11] | Activity [12] | IC50 [13] [µM] | IC50 [16] [µM] | IC50 [17] [µM] | IC50 [10] | IC50 ([15]; nctc-929) | Activity ([12]; route intraperitoneal) [%] | Ratio CC50/IC50 [25] | further results
1 | O=S(=O)(Nc1cccc2cnccc12)c1cccc2ccccc12 | 23 | > 16.2 | ≥ 300 | 24.5 | >10.4 | 23 | inactive | inactive | 42.9 | 15.8 | 20.3 |  |  |  |  | Ratio CC50/IC50 [1]: >1.9; Activity [3]: 60%; Activity [7]: Active; IC50 ([10]; Trypanosoma cruzi, CL-B5, 72 h, read-out: IC50): 97.6 µM; CC50 at 24 h [14]: 187 µM; IC50 ([15]; Trypanosoma cruzi, CL-B5, NCTC-929, 168 h, read-out: IC50): 141 µM; Activity [18]: 72%
2 | Cc1cc2cc(NS(=O)(=O)c3ccccc3)ccc2[nH]1 | 29 |  | ≥ 300 | 15.4 | > 16.6 | 47.3 | inactive | inactive | 64.1 | 20.9 | 23.4 | Not Active | Not Active |  |  | Ratio CC50/IC50 [19]: >8.8
3 | O=S(=O)(Nc1ccc2[nH]ncc2c1)c1ccccc1 | 40.3 | >5.3 | ≥ 300 | 38.7 |  | 83.2 |  |  | 30.8 | 47.9 | 37.3 | Not Active | Not Active | 55.5 | > 6.9 | Activity [20]: inactive; Activity [21]: inactive; Activity [22]: Active; Activity [23]: 97.57%; Activity ([11]; route intraperitoneal): 78.9%; Activity [24]: Non-toxic; Activity [26]: 96.34%; Activity [27]: Non-toxic
4 | CC1CCCN(S(=O)(=O)c2cccc3ccccc23)C1 (stereo not drawn) | 9.9 |  | ≥ 300 | 24.6 | >10.4 | 7.1 | inactive |  | 18 | 7.2 | 6.7 | Not Active | Not Active | 80.17 | > 38.2 | Activity [28]: Toxic; Activity [29]: Active; Activity [30]: Active; Activity [31]: Active
